# In ChEMBL document CHEMBL4359902, “Development of novel chromeno[4,3-c]pyrazol-4(2H)-one derivates bearing sulfonylpiperazine as antitumor inhibitors targeting PI3Kα” (Eur J Med Chem, 2019):
# pIC50: −log10 of the molar value.
# Assays:
# HCT-116 [1] = assay: Antitumour activity against human HCT116 cells xenografted in nude mouse assessed as tumour growth inhibition at 10 mg/kg, ig administered every 3 days for 3 weeks and measured after 3 weeks relative to control; format: functional; conditions: HCT-116, po, read-out: TGI
# Outline: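 HCT-116 cells (5 × 10^6 per animal) injected into right flank of nude mice; at ~100 mm³ tumours, randomized into groups of 6. Dosed 10 mg/kg in 5% CMC-Na intragastrically every three days for three weeks; vehicle control 5% CMC-Na. Body weight and tumour size recorded every three days, volume = 0.5 × length × width²; tumours excised and weighed at end. Mean ± SD.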
# HCT-116 [2] = assay: Antiproliferative activity against human HCT116 cells assessed as reduction in cell viability after 48 hrs by MTT assay; format: functional, cell-based; conditions: HCT-116, 48 h
# Huh-7 = assay: Antiproliferative activity against human HuH7 cells assessed as reduction in cell viability after 48 hrs by MTT assay; format: functional, cell-based; conditions: Huh-7, 48 h
# HL-60 = assay: Antiproliferative activity against human HL60 cells assessed as reduction in cell viability after 48 hrs by MTT assay; format: functional, cell-based; conditions: HL-60, 48 h
# [3] = target: T1, Phosphatidylinositol 4,5-bisphosphate 3-kinase catalytic subunit alpha isoform (Homo sapiens, UniProt P42336); assay: Inhibition of PI3Kalpha (unknown origin) using diC8-PI(4,5)P2 as substrate incubated for 3 hrs in presence of ATP by fluorescence polarization assay
# Outline: (§1)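 Fluorescence polarization competition assay, 10 μL reactions at pH 7: 2.5 mM MgCl₂, 5 mM HEPES, ATP, 10 mM DTT, 50 ng PI3K isoform, diC8-PI(4,5)P2 substrate. After 3 h at room temperature, reactions were chelator-quenched. Phosphoinositide binding protein and fluorophore-labelled tracer were added, then 1 h dark equilibration and polarization read.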
# [4] = target: Phosphatidylinositol 4,5-bisphosphate 3-kinase catalytic subunit beta isoform (Homo sapiens, UniProt P42338); assay: Inhibition of PI3Kbeta (unknown origin) using diC8-PI(4,5)P2 as substrate incubated for 3 hrs in presence of ATP by fluorescence polarization assay; outline: as §1
# [5] = target: Phosphatidylinositol 4,5-bisphosphate 3-kinase catalytic subunit gamma isoform (Homo sapiens, UniProt P48736); assay: Inhibition of PI3Kgamma (unknown origin) using diC8-PI(4,5)P2 as substrate incubated for 3 hrs in presence of ATP by fluorescence polarization assay; outline: as §1
# [6] = Cytotoxicity against human 293T cells; format: cell-based; conditions: HEK-293T cells
# [7] = target: Serine/threonine-protein kinase mTOR (Homo sapiens, UniProt P42345); assay: Inhibition of mTOR (unknown origin)
# [8] = target: T1, Phosphatidylinositol 4,5-bisphosphate 3-kinase catalytic subunit alpha isoform; assay: Inhibition of PI3K-alpha in human HCT116 cells assessed as decrease in phosphorylated Akt protein expression level measured after 24 hrs by Western blot analysis; format: cell-based
# Outline: (§2)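 HCT-116 cells exposed for 24 h at 0.25, 0.5 and 1 μM, lysed in RIPA buffer, and analysed by SDS-PAGE/PVDF Western blot for p-Akt (Ser473) and p-S6K. β-actin internal control; densitometry mean ± SEM, n = 3.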
# [9] = target: T1, Phosphatidylinositol 4,5-bisphosphate 3-kinase catalytic subunit alpha isoform; assay: Inhibition of PI3K-alpha in human HCT116 cells assessed as decrease in phosphorylated S6K protein expression level measured after 24 hrs by Western blot analysis; format: cell-based; outline: as §2
# HCT-116 [10] = assay: Cell cycle arrest in human HCT116 cells assessed as accumulation at G1 phase at 0.25 uM measured after 24 hrs by propidium iodide staining based flow cytometry analysis (reference value: 42.01 %); format: functional
# HCT-116 [11] = assay: Cell cycle arrest in human HCT116 cells assessed as accumulation at G2 phase at 0.25 uM measured after 24 hrs by propidium iodide staining based flow cytometry analysis (reference value: 7.86 %); format: functional
# HCT-116 [12] = assay: Cell cycle arrest in human HCT116 cells assessed as accumulation at S phase at 0.25 uM measured after 24 hrs by propidium iodide staining based flow cytometry analysis (reference value: 50.12 %); format: functional
# HCT-116 [13] = assay: Cell cycle arrest in human HCT116 cells assessed as accumulation at G1 phase at 0.5 uM measured after 24 hrs by propidium iodide staining based flow cytometry analysis (reference value: 42.01 %); format: functional
# HCT-116 [14] = assay: Cell cycle arrest in human HCT116 cells assessed as accumulation at G2 phase at 0.5 uM measured after 24 hrs by propidium iodide staining based flow cytometry analysis (reference value: 7.86 %); format: functional
# HCT-116 [15] = assay: Cell cycle arrest in human HCT116 cells assessed as accumulation at S phase at 0.5 uM measured after 24 hrs by propidium iodide staining based flow cytometry analysis (reference value: 50.12 %); format: functional
# HCT-116 [16] = assay: Cell cycle arrest in human HCT116 cells assessed as accumulation at G2 phase at 1 uM measured after 24 hrs by propidium iodide staining based flow cytometry analysis (reference value: 7.86 %); format: functional
# HCT-116 [17] = assay: Induction of apoptosis in human HCT116 cells assessed as viable cells at 0.25 uM measured after 24 hrs by annexin-v-FITC/propidium iodide staining based FACScan flow cytometry analysis (reference value: 78.5 %); format: functional; conditions: HCT-116, 24 h, read-out: Activity
# HCT-116 [18] = assay: Induction of apoptosis in human HCT116 cells assessed as necrotic cells at 0.25 uM measured after 24 hrs by annexin-v-FITC/propidium iodide staining based FACScan flow cytometry analysis (reference value: 1.87 %); format: functional
# HCT-116 [19] = assay: Induction of apoptosis in human HCT116 cells assessed as viable cells at 0.5 uM measured after 24 hrs by annexin-v-FITC/propidium iodide staining based FACScan flow cytometry analysis (reference value: 78.5 %); format: functional; conditions: HCT-116, 24 h, read-out: Activity
# HCT-116 [20] = assay: Induction of apoptosis in human HCT116 cells assessed as early apoptotic cells at 0.5 uM measured after 24 hrs by annexin-v-FITC/propidium iodide staining based FACScan flow cytometry analysis (reference value: 10.0 %); format: functional
# HCT-116 [21] = assay: Induction of apoptosis in human HCT116 cells assessed as late apoptotic cells at 0.5 uM measured after 24 hrs by annexin-v-FITC/propidium iodide staining based FACScan flow cytometry analysis (reference value: 9.61 %); format: functional
# HCT-116 [22] = assay: Induction of apoptosis in human HCT116 cells assessed as necrotic cells at 0.5 uM measured after 24 hrs by annexin-v-FITC/propidium iodide staining based FACScan flow cytometry analysis (reference value: 1.87 %); format: functional
# HCT-116 [23] = assay: Induction of apoptosis in human HCT116 cells assessed as viable cells at 1 uM measured after 24 hrs by annexin-v-FITC/propidium iodide staining based FACScan flow cytometry analysis (reference value: 78.5 %); format: functional; conditions: HCT-116, 24 h, read-out: Activity
# HCT-116 [24] = assay: Induction of apoptosis in human HCT116 cells assessed as late apoptotic cells at 1 uM measured after 24 hrs by annexin-v-FITC/propidium iodide staining based FACScan flow cytometry analysis (reference value: 9.61 %); format: functional
# HCT-116 [25] = assay: Induction of apoptosis in human HCT116 cells assessed as decrease in Bcl-2 protein level measured after 24 hrs by Western blot analysis; format: functional, cell-based
# Outline: (§3)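 HCT-116 cells treated at 0.25, 0.5 and 1 μM for 24 h, lysed in RIPA buffer with PMSF. Proteins separated by SDS-PAGE (8% or 10%), transferred to PVDF and probed with primary antibodies and HRP secondaries. β-actin served as internal control; bands quantified as bar graphs.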
# HCT-116 [26] = assay: Induction of apoptosis in human HCT116 cells assessed as increase in cleaved caspase-3 protein level measured after 24 hrs by Western blot analysis; format: functional, cell-based; outline: as §3
# T1 sequence (P42336 whole entry, canonical isoform): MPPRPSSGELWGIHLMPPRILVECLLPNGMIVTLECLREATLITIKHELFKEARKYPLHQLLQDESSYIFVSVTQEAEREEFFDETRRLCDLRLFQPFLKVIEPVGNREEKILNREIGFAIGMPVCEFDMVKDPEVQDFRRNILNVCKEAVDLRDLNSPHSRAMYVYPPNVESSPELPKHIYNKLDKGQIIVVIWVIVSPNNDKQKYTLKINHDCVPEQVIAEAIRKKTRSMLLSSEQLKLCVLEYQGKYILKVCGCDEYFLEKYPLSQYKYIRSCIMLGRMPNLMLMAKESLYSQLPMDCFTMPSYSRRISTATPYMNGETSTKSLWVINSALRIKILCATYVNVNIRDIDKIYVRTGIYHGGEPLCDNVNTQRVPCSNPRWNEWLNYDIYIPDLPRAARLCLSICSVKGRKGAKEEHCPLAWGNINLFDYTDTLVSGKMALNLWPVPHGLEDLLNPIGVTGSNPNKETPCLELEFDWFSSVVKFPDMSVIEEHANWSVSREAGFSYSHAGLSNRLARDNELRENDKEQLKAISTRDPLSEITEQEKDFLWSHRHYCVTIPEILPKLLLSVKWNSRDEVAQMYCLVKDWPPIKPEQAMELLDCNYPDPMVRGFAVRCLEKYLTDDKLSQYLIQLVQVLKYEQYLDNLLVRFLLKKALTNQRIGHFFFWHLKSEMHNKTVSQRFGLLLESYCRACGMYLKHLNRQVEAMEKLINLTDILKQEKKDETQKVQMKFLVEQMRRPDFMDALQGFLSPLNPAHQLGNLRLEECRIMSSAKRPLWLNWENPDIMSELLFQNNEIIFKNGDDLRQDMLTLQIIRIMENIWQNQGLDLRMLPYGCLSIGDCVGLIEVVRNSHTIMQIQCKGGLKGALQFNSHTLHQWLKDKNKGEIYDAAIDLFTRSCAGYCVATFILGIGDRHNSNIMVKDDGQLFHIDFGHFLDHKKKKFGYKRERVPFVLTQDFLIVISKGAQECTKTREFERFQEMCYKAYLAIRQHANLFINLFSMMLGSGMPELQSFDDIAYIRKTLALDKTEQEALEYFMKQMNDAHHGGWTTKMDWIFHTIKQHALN
# Phosphatidylinositol 4,5-bisphosphate 3-kinase catalytic subunit beta isoform, sequence (P42338 whole entry, canonical isoform): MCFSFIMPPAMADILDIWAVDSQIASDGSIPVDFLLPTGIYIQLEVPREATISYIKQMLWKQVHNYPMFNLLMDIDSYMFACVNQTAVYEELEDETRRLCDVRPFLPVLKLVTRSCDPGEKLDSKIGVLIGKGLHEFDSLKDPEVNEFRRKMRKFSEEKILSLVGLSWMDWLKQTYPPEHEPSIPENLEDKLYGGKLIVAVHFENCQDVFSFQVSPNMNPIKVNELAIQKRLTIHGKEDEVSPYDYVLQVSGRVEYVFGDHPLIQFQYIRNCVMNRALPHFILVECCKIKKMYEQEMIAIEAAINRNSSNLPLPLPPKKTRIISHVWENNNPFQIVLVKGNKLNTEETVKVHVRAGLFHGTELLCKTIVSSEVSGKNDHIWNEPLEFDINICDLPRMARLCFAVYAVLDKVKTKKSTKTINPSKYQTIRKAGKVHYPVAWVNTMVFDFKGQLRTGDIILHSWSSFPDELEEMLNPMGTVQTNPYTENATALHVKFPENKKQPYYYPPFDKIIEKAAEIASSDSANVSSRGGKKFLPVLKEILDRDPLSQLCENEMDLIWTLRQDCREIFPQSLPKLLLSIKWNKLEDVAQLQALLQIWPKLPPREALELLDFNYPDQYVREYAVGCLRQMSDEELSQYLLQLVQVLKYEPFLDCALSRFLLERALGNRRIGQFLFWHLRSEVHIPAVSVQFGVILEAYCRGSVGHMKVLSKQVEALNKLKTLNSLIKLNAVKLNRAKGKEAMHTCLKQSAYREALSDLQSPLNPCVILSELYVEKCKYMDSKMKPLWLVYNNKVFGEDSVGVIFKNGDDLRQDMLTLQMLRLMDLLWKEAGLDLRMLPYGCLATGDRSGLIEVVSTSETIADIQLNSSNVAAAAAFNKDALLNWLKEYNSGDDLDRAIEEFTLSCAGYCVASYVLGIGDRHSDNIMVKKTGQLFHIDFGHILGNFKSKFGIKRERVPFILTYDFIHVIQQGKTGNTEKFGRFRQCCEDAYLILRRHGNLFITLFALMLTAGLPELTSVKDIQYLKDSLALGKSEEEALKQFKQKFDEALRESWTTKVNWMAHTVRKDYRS
# Phosphatidylinositol 4,5-bisphosphate 3-kinase catalytic subunit gamma isoform, sequence (P48736 whole entry, canonical isoform): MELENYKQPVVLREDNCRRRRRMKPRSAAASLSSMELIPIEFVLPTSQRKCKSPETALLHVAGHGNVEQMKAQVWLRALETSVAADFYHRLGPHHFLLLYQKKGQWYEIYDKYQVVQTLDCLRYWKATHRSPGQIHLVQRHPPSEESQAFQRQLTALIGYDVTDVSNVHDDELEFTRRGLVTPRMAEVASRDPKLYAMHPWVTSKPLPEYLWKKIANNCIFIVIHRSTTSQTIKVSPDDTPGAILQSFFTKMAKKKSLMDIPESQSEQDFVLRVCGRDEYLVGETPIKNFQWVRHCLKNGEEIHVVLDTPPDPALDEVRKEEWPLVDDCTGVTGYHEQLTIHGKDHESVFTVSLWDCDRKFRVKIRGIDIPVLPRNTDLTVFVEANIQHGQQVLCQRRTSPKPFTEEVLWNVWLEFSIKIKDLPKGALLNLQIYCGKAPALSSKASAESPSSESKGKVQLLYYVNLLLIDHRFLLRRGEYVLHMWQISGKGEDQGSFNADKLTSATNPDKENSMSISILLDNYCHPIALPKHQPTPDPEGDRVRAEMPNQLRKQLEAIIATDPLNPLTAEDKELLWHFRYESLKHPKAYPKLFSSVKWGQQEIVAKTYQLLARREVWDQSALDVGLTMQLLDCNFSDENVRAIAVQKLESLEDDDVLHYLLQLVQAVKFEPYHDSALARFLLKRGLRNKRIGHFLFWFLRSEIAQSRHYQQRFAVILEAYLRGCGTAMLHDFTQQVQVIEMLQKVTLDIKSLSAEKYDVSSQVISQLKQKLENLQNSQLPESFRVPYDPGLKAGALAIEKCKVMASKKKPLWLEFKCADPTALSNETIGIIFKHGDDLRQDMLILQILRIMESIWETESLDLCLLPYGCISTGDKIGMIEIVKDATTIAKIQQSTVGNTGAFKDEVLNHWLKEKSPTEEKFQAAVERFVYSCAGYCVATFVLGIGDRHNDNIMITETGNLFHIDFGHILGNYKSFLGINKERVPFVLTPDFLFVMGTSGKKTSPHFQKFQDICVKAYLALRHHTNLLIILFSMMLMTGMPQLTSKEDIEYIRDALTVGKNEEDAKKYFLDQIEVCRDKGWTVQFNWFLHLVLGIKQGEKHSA
structure (smiles),measurement,setting,value
O=c1oc2ccccc2c2nn(CN3CCN(S(=O)(=O)c4ccc(Cl)c([N+](=O)[O-])c4)CC3)cc12,inhibition in vivo at 10 mg/kg,HCT-116 [1],66.4%
same,pIC50,HCT-116 [2],7.52
same,pIC50,Huh-7,7.05
same,pIC50,HL-60,7.22
same,pIC50,[3],8.05
same,pIC50,[4],6.92
same,pIC50,[5],7.09
same,CC50,[6],386000 nM
same,pIC50,[7],5.03
same,inhibition,[8],Dose-dependent effect
same,inhibition,[9],Dose-dependent effect
same,Activity,HCT-116 [10],46.87%
same,Activity,HCT-116 [11],10.73%
same,Activity,HCT-116 [12],42.4%
same,Activity,HCT-116 [13],50.95%
same,Activity,HCT-116 [14],9.52%
same,Activity,HCT-116 [15],39.53%
same,Activity,HCT-116 [16],8.09%
same,viability at 0.25 µM,HCT-116 [17],56%
same,Activity,HCT-116 [18],6.98%
same,viability at 0.5 µM,HCT-116 [19],46%
same,Activity,HCT-116 [20],17.1%
same,Activity,HCT-116 [21],30.8%
same,Activity,HCT-116 [22],6.04%
same,viability at 1 µM,HCT-116 [23],36.6%
same,Activity,HCT-116 [24],36.9%
same,Activity,HCT-116 [25],Dose-dependent effect
same,Activity,HCT-116 [26],Dose-dependent effect
